Columns and labels:
Hepatitis C virus [1] = assay: Antiviral activity against HCV1b infected in human HuH7 cells assessed as inhibition of viral replication by RT-PCR analysis; assay type: functional, organism-based, Hepacivirus hominis; conditions: genotype 1b, Huh-7
In short: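 Huh7 cells carrying a subgenomic genotype 1b HCV replicon were treated with compound, and HCV RNA replication was measured. HCV RNA and ribosomal RNA were extracted and amplified together, and cytotoxicity in Huh7 was read at the same time. EC50 and EC90 came from dose–response curves of at least four concentrations, each run in triplicate, and are reported as means.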

PBMC = assay: Cytotoxicity against human PBMC after 3 days; assay type: cell-based; conditions: 72 h
In short: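 CC50 was measured in human peripheral blood mononuclear (PBM) cells, the human T-cell-derived CEM line, and African green monkey kidney epithelial Vero cells. Dose–response was fitted from at least four concentrations, each run in triplicate and reported as the mean.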

CCRF-CEM = assay: Cytotoxicity against human CEM cells after 3 days; assay type: cell-based; conditions: 72 h
Vero = assay: Cytotoxicity against african green monkey Vero cells after 3 days; assay type: cell-based; conditions: chlorocebus sabaeus, 72 h
Hepatitis C virus [2] = assay: Antiviral activity against HCV1b infected in human assessed as reduction of viral RNA level at 10 mg after 24 hrs; assay type: functional, Hepacivirus hominis, genotype 1b
[3] = Therapeutic index, ratio of CC50 for human PBMC to EC50 for HCV1b
In short: (§1)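 The index is CC50/EC50. EC50 came from Huh7 cells carrying a subgenomic genotype 1b HCV replicon, with HCV RNA quantified by extraction and amplification alongside rRNA. CC50 was measured in PBM, CEM or Vero cells. Each dose–response used at least four concentrations in triplicate, and means were reported.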

[4] = Therapeutic index, ratio of CC50 for human CEM cells to EC50 for HCV1b; assay type: cell-based, CCRF-CEM; in short: as §1
[5] = Therapeutic index, ratio of CC50 for african green monkey Vero cells to EC50 for HCV1b; assay type: cell-based; in short: as §1

## COC(=O)N[C@H](C(=O)N1CCC[C@H]1c1ncc(-c2ccc(-c3cnc([C@@H]4CCCN4C(=O)[C@@H](NC(=O)OC)C(C)C)[nH]3)cc2)[nH]1)C(C)C
Hepatitis C virus [1]
  EC50: > 1 nM
PBMC
  CC50: > 100 µM
CCRF-CEM
  CC50: > 100 µM
Vero
  CC50: > 100 µM

## COC(=O)N[C@H](C(=O)N1CCC[C@H]1c1ncc(-c2ccc(Oc3ccc(-c4cnc([C@@H]5CCCN5C(=O)[C@@H](NC(=O)OC)C(C)C)[nH]4)cc3)cc2)[nH]1)C(C)C
Hepatitis C virus [1]
  EC50: 30 nM
  EC90: 90 nM
PBMC
  CC50: 16 µM
CCRF-CEM
  CC50: 16 µM
Vero
  CC50: 19 µM

## COC(=O)N[C@H](C(=O)N1CCC[C@H]1c1ncc(-c2ccc(-c3ccc(-c4cnc([C@@H]5CCCN5C(=O)[C@@H](NC(=O)OC)C(C)C)[nH]4)cc3)cc2)[nH]1)C(C)C
Hepatitis C virus [1]
  EC50: 0.0066 nM
  EC90: 0.023 nM
PBMC
  CC50: 19 µM
Hepatitis C virus [2]
  Activity: > 3 log10IU/ml

## COC(=O)N[C@H](C(=O)N1CCC[C@H]1c1ncc(-c2ccc(NS(=O)(=O)c3ccc(-c4cnc([C@@H]5CCCN5C(=O)[C@@H](NC(=O)OC)C(C)C)[nH]4)cc3)cc2)[nH]1)C(C)C
Hepatitis C virus [1]
  EC50: 100 nM
  EC90: > 100 nM
PBMC
  CC50: 15 µM
CCRF-CEM
  CC50: 13 µM
Vero
  CC50: > 100 µM

## COC(=O)N[C@H](C(=O)N1CCC[C@H]1c1ncc(-c2ccc(-c3ccc(-c4cnc([C@@H]5CCCN5C(=O)[C@@H](NC(=O)OC)C(C)C)[nH]4)s3)cc2)[nH]1)C(C)C
Hepatitis C virus [1]
  EC50: 90.6 nM
  EC90: > 100 nM
PBMC
  CC50: 93 µM
CCRF-CEM
  CC50: 48 µM
Vero
  CC50: 99 µM

## COC(=O)N[C@H](C(=O)N1CCC[C@H]1c1ncc(-c2ccc(-c3ccc(-c4ccc(-c5cnc([C@@H]6CCCN6C(=O)[C@@H](NC(=O)OC)C(C)C)[nH]5)cc4)cc3)cc2)[nH]1)C(C)C
Hepatitis C virus [1]
  EC50: 0.026 nM
  EC90: 0.09 nM
PBMC
  CC50: > 100 µM
CCRF-CEM
  CC50: > 100 µM
Vero
  CC50: > 100 µM
[3]
  selectivity ratio: > 4e+06
[4]
  selectivity ratio: > 4e+06
[5]
  selectivity ratio: > 4e+06

## COC(=O)N[C@H](C(=O)N1CCC[C@H]1c1ncc(-c2ccc(-c3ccc(-c4ccc(-c5cnc([C@@H]6CCCN6C(=O)[C@@H](NC(=O)OC)C(C)C)[nH]5)cc4)nc3)cc2)[nH]1)C(C)C
Hepatitis C virus [1]
  EC50: 0.026 nM
  EC90: 0.068 nM
PBMC
  CC50: 3.9 µM
CCRF-CEM
  CC50: 2.3 µM
Vero
  CC50: 6.5 µM

## COC(=O)N[C@H](C(=O)N1CCC[C@H]1c1ncc(-c2ccc(-c3cccc(-c4ccc(-c5cnc([C@@H]6CCCN6C(=O)[C@@H](NC(=O)OC)C(C)C)[nH]5)cc4)c3)cc2)[nH]1)C(C)C
Hepatitis C virus [1]
  EC50: 0.8 nM
  EC90: 2.9 nM
PBMC
  CC50: 18 µM
CCRF-CEM
  CC50: 3 µM
Vero
  CC50: > 100 µM

## COC(=O)N[C@H](C(=O)N1CCC[C@H]1c1ncc(-c2ccc(-c3ccc(-c4ccc(-c5cnc([C@@H]6CCCN6C(=O)[C@@H](NC(=O)OC)C(C)C)[nH]5)cc4)s3)cc2)[nH]1)C(C)C
Hepatitis C virus [1]
  EC50: 0.1 nM
  EC90: 0.3 nM
PBMC
  CC50: 26 µM
CCRF-CEM
  CC50: 12 µM
Vero
  CC50: > 100 µM

## COC(=O)N[C@H](C(=O)N1CCC[C@H]1c1ncc(-c2ccc(-c3ccc(-c4ccc(-c5ccc(-c6cnc([C@@H]7CCCN7C(=O)[C@@H](NC(=O)OC)C(C)C)[nH]6)cc5)cc4)cc3)cc2)[nH]1)C(C)C
Hepatitis C virus [1]
  EC50: 0.24 nM
  EC90: 1 nM
PBMC
  CC50: > 100 µM
CCRF-CEM
  CC50: > 100 µM
Vero
  CC50: > 100 µM

## COC(=O)N[C@H](C(=O)N1CCC[C@H]1c1ncc(-c2ccc(-c3ccc(-c4ccc(-c5cnc([C@@H]6CCCN6C(=O)[C@@H](NC(=O)OC)C(C)C)[nH]5)cn4)cc3)cc2)[nH]1)C(C)C
Hepatitis C virus [1]
  EC50: 0.2 nM
  EC90: 0.7 nM
PBMC
  CC50: 5.5 µM
CCRF-CEM
  CC50: 31 µM
Vero
  CC50: 29 µM

## COC(=O)N[C@H](C(=O)N1CCC[C@H]1c1ncc(-c2ccc(-c3cn(-c4ccc(-c5cnc([C@@H]6CCCN6C(=O)[C@@H](NC(=O)OC)C(C)C)[nH]5)cc4)nn3)cc2)[nH]1)C(C)C
Hepatitis C virus [1]
  EC50: 0.2 nM
  EC90: 0.9 nM
PBMC
  CC50: 18 µM
CCRF-CEM
  CC50: 5 µM
Vero
  CC50: 35 µM

— ChEMBL document CHEMBL2021872, “Synthesis and biological evaluation of new potent and selective HCV NS5A inhibitors” (Bioorg Med Chem Lett, 2012)
